ChEMBL document CHEMBL2384935, “Role of Amphiphilicity in the Design of Synthetic Mimics of Antimicrobial Peptides with Gram-negative Activity” (ACS Med Chem Lett, 2013)
In brackets after ≈: the same amount, converted by molar mass.

How the values were obtained:
[1] = test system: Escherichia coli; test: Antibacterial activity against Escherichia coli ATCC 25922 assessed as growth inhibition after 18 hrs by CLSI microbroth dilution assay; format: functional; conditions: ATCC 25922, 18 h
[2] = test system: Staphylococcus aureus; test: Antibacterial activity against Staphylococcus aureus ATCC 27660 assessed as growth inhibition after 18 hrs by CLSI microbroth dilution assay; format: functional; conditions: ATCC 27660, 18 h
[3] = Hemolytic activity in human RBC assessed as hemoglobin release after 1 hr; format: ADME, cell-based, Erythrocyte; conditions: human red blood cells
Outline: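 Human red blood cells were exposed to the compounds. The value is the HC50, the concentration that produces 50% hemolysis of the RBCs.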

Compound | MIC [1] | MIC [2] | HC50 at 1 h [3]
NCCCOc1cc(OCCCN)cc(-c2cc(NC(=O)Cc3c[nH]c4ccccc34)cc(-c3cc(OCCCN)cc(OCCCN)c3)c2)c1 | > 50 µg/mL | 12.5 µg/mL (≈ 18 µM) | 519 µg/mL
NCCCOc1cc(OCCCN)cc(-c2cc(NC(=O)c3ccc4ccccc4c3)cc(-c3cc(OCCCN)cc(OCCCN)c3)c2)c1 | > 50 µg/mL | 6.25 µg/mL (≈ 9.03 µM) | 422 µg/mL
NCCCOc1cc(OCCCN)cc(-c2cc(NC(=O)c3ccc(-c4ccccc4)cc3)cc(-c3cc(OCCCN)cc(OCCCN)c3)c2)c1 | 25 µg/mL (≈ 34.8 µM) | 1.56 µg/mL (≈ 2.17 µM) | 113 µg/mL
NCCCOc1cc(OCCCN)cc(-c2cc(-c3ccccc3)cc(-c3cc(OCCCN)cc(OCCCN)c3)c2)c1 | 3.13 µg/mL (≈ 5.23 µM) | 12.5 µg/mL (≈ 20.9 µM) | 537 µg/mL
Cc1ccc(-c2cc(-c3cc(OCCCN)cc(OCCCN)c3)cc(-c3cc(OCCCN)cc(OCCCN)c3)c2)cc1 | 3.13 µg/mL (≈ 5.11 µM) | 0.78 µg/mL (≈ 1.27 µM) | 279 µg/mL
NCCCOc1cc(OCCCN)cc(-c2cc(-c3cc(OCCCN)cc(OCCCN)c3)cc(-c3cc4ccccc4[nH]3)c2)c1 | 6.25 µg/mL (≈ 9.8 µM) | 1.56 µg/mL (≈ 2.45 µM) | 634 µg/mL
CC(C)(C)c1ccc(-c2cc(-c3cc(OCCCN)cc(OCCCN)c3)cc(-c3cc(OCCCN)cc(OCCCN)c3)c2)cc1 | 3.13 µg/mL (≈ 4.78 µM) | 1.56 µg/mL (≈ 2.38 µM) | 41 µg/mL
NCCCOc1cc(OCCCN)cc(-c2cc(-c3cc(OCCCN)cc(OCCCN)c3)cc(-c3cc(C(F)(F)F)cc(C(F)(F)F)c3)c2)c1 | 6.25 µg/mL (≈ 8.51 µM) | 1.56 µg/mL (≈ 2.12 µM) | 34 µg/mL
NCCCOc1cc(OCCCN)cc(-c2cc(NC(=O)c3ccccc3)cc(-c3cc(OCCCN)cc(OCCCN)c3)c2)c1 | > 50 µg/mL | 50 µg/mL (≈ 77.9 µM) | > 1000 µg/mL
Ac-GIGKFLKKAKKFGKAFVKILKK-NH2 | 16 µg/mL | 8 µg/mL | 120 µg/mL
